# Screening results (PubChem)
# Most compounds without a hit are left out; they make up all but 2.9% or so of the library.
# SENP8 block-1: SENP8 protease inhibitors, primary screen, biochemical, luminescence | purified SENP8, Z-RLRGG-aminoluciferin cleavage | Sentrin-specific protease 8 (Homo sapiens), Q96LD8 | inhibition, % at 10 µM | 1.2% of 330,000 active; in the data active means inhibition above about 50%
# Apaf1 inhib: inhibitors of human Apaf-1 apoptosome, primary screen, biochemical, DEVD-Rh110 fluorescence, uHTS; Apoptotic protease-activating factor 1 (Homo sapiens), O14727; reconstituted apoptosome caspase-3 activity; inhibition, % at 20 µM; 0.71% of 330,000 active; AID 489030, 2010; active means inhibition of at least 40% at 20 µM;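 further: plate controls were DMSO wells for no effect and DEVD-CHO caspase inhibitor wells for full effect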
#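 System – cell-free apoptosome with Apaf-1, procaspase-3 and caspase-9 · Buffer or medium – pH 7.5 Hepes buffer with CHAPS, BSA, DTT · Also added – cytochrome c with DEVD-Rh110 · Times – 30 min compound preincubation, 50 min activation, room temperature · Technique – Rh110 fluorescence intensity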
# SENP8 block-2: human SENP8 protease inhibitors, primary screen, biochemical, fluorescence, Nedd8 protein substrate, uHTS; inhibition, % at 20 µM; 0.64% of 360,000 active; recombinant SENP8; in the data active means inhibition mostly above about 40%, no sharp cut-off; inactive means mostly below about 27%
# SENP7 block: SENP7 protease inhibitors, primary screen, biochemical, luminescence, uHTS; 1.5% of 330,000 active; Sentrin-specific protease 7 (Homo sapiens), Q9BQF6; AID 434973, 2010; inhibition, % at 5 µM; recombinant SENP7, Z-RLRGG-aminoluciferin luminescence, 40 min;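 active means inhibition above about 50% at the single test dose, limit read from the data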;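 further: plate controls were DMSO with enzyme for no effect and no enzyme buffer wells for full effect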
# Target sequence (Q9BQF6 706-1050 limits assumed): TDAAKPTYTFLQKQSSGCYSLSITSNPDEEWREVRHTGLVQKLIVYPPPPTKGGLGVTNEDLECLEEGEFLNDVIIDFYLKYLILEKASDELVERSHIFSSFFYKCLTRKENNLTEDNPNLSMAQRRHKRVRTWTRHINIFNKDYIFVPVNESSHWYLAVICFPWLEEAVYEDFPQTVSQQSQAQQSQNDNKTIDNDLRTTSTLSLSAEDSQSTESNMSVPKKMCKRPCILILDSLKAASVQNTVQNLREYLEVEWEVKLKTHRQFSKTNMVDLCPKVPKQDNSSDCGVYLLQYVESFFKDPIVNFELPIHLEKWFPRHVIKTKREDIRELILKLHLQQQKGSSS
# SENP6 block: SENP6 protease inhibitors, primary screen, biochemical, luminescence, uHTS. inhibition, % at 10 µM. Recombinant SENP6 catalytic domain, aminoluciferin luminescence. AID 2599, 2010. 1.8% of 330,000 active;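 active means inhibition above about 50% at the single tested dose, limit read from the data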;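 further: plate controls were DMSO wells with enzyme for no effect and DMSO wells lacking enzyme for full effect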
# SENP1 inh: human SENP1 catalytic domain inhibitors, primary screen, biochemical, FRET, uHTS; Sentrin-specific protease 1 (Homo sapiens), Q9P0U3; recombinant SENP1 catalytic domain, CyPet-SUMO1-YPet FRET cleavage; inhibition, % at 10 µM; 0.21% of 360,000 active;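 active means inhibition at least 30% at 10 µM, raw YFP signal under a set limit, fluorescence ratio 0.5 to 1.5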;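 further: 0% = enzyme with DMSO and 100% = no enzyme wells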
#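 Test system: hSENP1 catalytic domain, recombinant; Amount: 20 pM final SENP1 enzyme; Medium: Tris pH 8 buffer plus EDTA, NaCl, BME, BSA, NP40, catalase; Schedule: 50 min enzyme reaction, room temperature, light-protected; Technique: FRET fluorescence in CFP and YFP emission channels; Controls: no-enzyme wells low, DMSO-plus-enzyme wells high control.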
# SENP8 confirm: SENP8 protease inhibitors, retest, confirmation, biochemical, luminescence, single concentration; AID 488912, 2010; inhibition, % at 12.5 µM; shares compounds with SENP7 block; 40% of 6,200 active; Recombinant SENP8, Z-RLRGG-aminoluciferin luminescence, 60 min;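 active means mean inhibition across replicates above about 50%, limit read from the data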
# SENP6 confirm: SENP6 protease inhibitors, confirmation, biochemical, luminescence, single concentration | shares compounds with SENP7 block | recombinant SENP6, Z-RLRGG-aminoluciferin luminescence | inhibition, % at 12.5 µM | 58% of 6,200 active | AID 488915, 2010
# SENP7 conf: SENP7 protease inhibitors, retest, confirmation, biochemical, luminescence, single concentration | inhibition, % at 12.5 µM | shares compounds with SENP7 block | 69% of 6,200 active | recombinant SENP7, Z-RLRGG-aminoluciferin luminescence, 40 min
# Casp3 SENP sel: caspase-3 protease inhibitors, confirmation, selectivity assay for SENP inhibitor project, biochemical, single concentration; shares compounds with SENP7 block; purified caspase-3, Z-DEVD-aminoluciferin luminescence, 60 min; inhibition, % at 12.5 µM; 60% of 6,200 active; AID 488918, 2010;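 active means mean inhibition above about 50%, limit read from the data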;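 further: plate controls were enzyme with DMSO for no effect and wells without caspase-3 for full effect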
# Target sequence (P42574 28-227 limits assumed): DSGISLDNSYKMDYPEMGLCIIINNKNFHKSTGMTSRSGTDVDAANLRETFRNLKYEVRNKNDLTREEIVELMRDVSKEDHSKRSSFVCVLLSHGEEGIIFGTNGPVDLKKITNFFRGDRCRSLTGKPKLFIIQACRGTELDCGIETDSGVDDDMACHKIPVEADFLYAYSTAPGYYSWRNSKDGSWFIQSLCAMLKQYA
# SENP luc ctr: counter-screen for SENP inhibitors: luminescence interference | AID 488919 | Pre-incubated SENP8/Z-RLRGG-aminoluciferin, luciferase luminescence interference | shares compounds with SENP7 block | inhibition, % at 12.5 µM | 39% of 6,200 active;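 active means mean inhibition above about 50% when retested at one dose, limit read from the data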;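 further: plate controls were DMSO wells with completed reaction for no effect and substrate without enzyme for full effect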
# The depositor's hits bear a star; i = inactive; . = no result given.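 How the source made its calls, unless noted: active means mean inhibition above about 50% in the one-dose retest (limit read from the data); inactive means the rest.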
SMILES,SENP8 block-1,Apaf1 inhib,SENP8 block-2,SENP7 block,SENP6 block,SENP1 inh,SENP8 confirm,SENP6 confirm,SENP7 conf,Casp3 SENP sel,SENP luc ctr
O=C(NCCOc1ccccc1F)c1cc(F)c(F)cc1Cl,-2,-13,6,1,6,-1,.,.,.,.,.
CCCCCCN(C(=O)CCCCCN1C(=O)NC(c2ccc([N+](=O)[O-])cc2)C(C(=O)OCc2ccccc2)=C1C)C(C(=O)NCCCC)c1ccc(OCC(=O)OC)c(C(=O)OC)c1 (centres undefined),-3,15,.,-4,0,.,.,.,.,.,.
COc1ccccc1-c1nc2cc3ccccc3cc2nc1-c1ccccc1,6,25,-144,4,51*,-27,-4,3,-5,-3,-3
CN(C)c1ccc(/C=C(\C#N)c2ccccn2)cc1,96*,12,4,99*,96*,-26,98*,99*,102*,97*,72*
CN(C)c1ccc(/C=N/Nc2nc3ccccc3o2)cc1,77*,8,-291,97*,78*,0,22,79*,97*,44,11
Cc1ccc(CCN2CC(C(=O)NCc3ccc4c(c3)OCO4)CC2=O)cc1 (centres undefined),2,-23,22,0,67*,1,10,4,2,2,5
COc1ccc(NC(=O)c2cc(-c3cccc(OC)c3)on2)cc1,-14,-20,18,5,-20,2,.,.,.,.,.
S=c1[nH]c2ncccc2o1,5,-7,5,6,-1,1,.,.,.,.,.
O=C1C(c2ccncc2)=C(O)c2ccccc21,73*,-3,27,72*,85*,9,84*,83*,96*,91*,67*
Cc1cccc(NC(=O)/C=C/c2cccs2)n1,36,-5,7,72*,67*,-2,56*,55*,84*,77*,66*
Cc1cc(O)c(/C=N/Nc2ccccc2Cl)c(=O)o1,74*,6,-106,41,84*,7,72*,68*,87*,88*,63*
CCOc1ccc(-n2nc3cc(C)c(N)cc3n2)cc1,46,26,i,13,73*,-68,40,74*,94*,38,6
NC1=NC[C@H](Cc2ccc(O)cc2)N1CC1CCCCC1,0,1,7,-6,-10,-4,.,.,.,.,.
O=C(Nc1ncccc1Cl)c1cc2ccccc2o1,42,10,6,64*,63*,-2,68*,73*,92*,83*,28
CCOC(=O)CSc1nc2ccccc2c(=O)n1CCC(=O)NCCc1ccc(OC)c(OC)c1,6,9,6,4,-7,2,.,.,.,.,.
O=C(Nc1nnc(CCc2ccccc2)s1)c1cccc(F)c1,8,12,1,61*,44,2,-1,-1,13,21,8
Cc1ccccc1N=C1Nc2ccccc2CS1,74*,18,21,80*,86*,3,34,79*,95*,79*,45
Cn1cc(Br)c(C(=O)Nc2ncc(Br)s2)n1,-9,-13,-23,70*,28,-2,-6,-2,-3,16,-1
CC(C)(C)Nc1nc2cc([N+](=O)[O-])ccc2o1,-2,-2,16,-2,6,1,.,.,.,.,.
CCCOC(=O)c1ccc(NC(=O)/C=C/c2cccs2)cc1,35,8,-36,24,75*,2,21,21,57*,11,16
O=c1oc2ccccc2cc1-c1nc2c(s1)CCCC2,94*,3,-315,99*,48,-27,-4,44,100*,84*,12
Cc1ccc(SC/C(O)=C(\C#N)c2nc3ccccc3s2)cc1,25,8,29,0,71*,-1,6,22,13,16,8
CCNc1nc(-c2ccc(Cl)cc2)cs1,72*,12,13,62*,85*,1,-21,71*,94*,60*,69*
O=C(OCc1ccc(Cl)c(Cl)c1)c1ccc[nH]1,47,6,15,33,59*,-1,54*,51*,82*,26,71*
CC1=NN(c2ccccc2C(=O)O)C(=O)C1N=Nc1ccccc1 (centres undefined),-4,12,28,-1,-1,5,.,.,.,.,.
SMILES,SENP8 block-1,Apaf1 inhib,SENP8 block-2,SENP7 block,SENP6 block,SENP1 inh,SENP8 confirm,SENP6 confirm,SENP7 conf,Casp3 SENP sel,SENP luc ctr
CC(=O)OCCCNc1cc(Sc2ccc(Cl)cc2)c2nonc2c1[N+](=O)[O-],.,.,17,.,.,-14,.,.,.,.,.
O=C(c1c(O)c2ccccc2oc1=O)C1CCCCC1,9,12,10,2,3,0,.,.,.,.,.
C=CCOC(=O)c1sc(NC(=O)c2ccc(OC)cc2)nc1C,1,-2,-126,69*,-30,-1,14,16,25,15,4
O=C(CNc1cccc2ccccc12)N/N=C/C=C/c1ccco1,60*,18,-86,32,82*,3,1,6,13,4,3
CCOc1ccc(S(=O)(=O)N(C)c2ccc(OCC(=O)Nc3nccs3)cc2)cc1,1,16,6,5,8,0,.,.,.,.,.
Cc1cccc(NC(=O)COC(=O)CCc2c[nH]c3ccccc23)c1C,-3,13,10,4,3,2,.,.,.,.,.
COC(=O)c1ccc(NC(=O)Nc2ccc(F)cc2F)cc1,64*,-3,4,88*,81*,-3,12,12,77*,72*,6
CCN(CC(=O)Nc1ccc(OC)cc1)C(=O)c1ccccc1Sc1ccccc1C#N,3,32,10,-2,2,0,.,.,.,.,.
CC(C)(C)OC(=O)N1CCc2onc(-c3ccc(-n4cc(C5=CCCCC5)nn4)cc3)c2C1=O,.,.,15,.,.,2,.,.,.,.,.
